Experimental data pooled from the literature.
Compare with care: the assays were run in different laboratories.
PIK3CD: Phosphatidylinositol 4,5-bisphosphate 3-kinase catalytic subunit delta isoform (PIK3CD, Homo sapiens, UniProt O00329)

Structure (SMILES) | target | observed | action | method | concentration | endpoint | value
Cc1cc(O)c(-c2ccc([C@@H](C)CN(C)C)cc2)c2c1[nH]c(=O)c1sccc12 | PIK3CD | enzyme activity | inhibitor |  | 0.1 µM | inhibition | -6.12%
CCCCC(=O)Nc1ccc(-c2ccc3ncn(CCC)c(=O)c3c2)cn1 | PIK3CD | binding |  | competition with immobilised ligand | 0.5 µM | remaining binding | 100%
C#Cc1cc(-c2cc(Nc3nc(N[C@@H](C)c4ccc(F)cn4)ncc3Cl)n[nH]2)ccc1C=O | PIK3CD | enzyme activity | inhibitor |  | 0.2 µM | inhibition | 29.3%
COc1ccc2[nH]c3c4[nH]c5ccc(OC)cc5c4c4c(c3c2c1)C(=O)NC4=O | PIK3CD | binding |  |  | 1 µM | remaining binding | 64%
CC(C)S(=O)(=O)c1ccc2nccc(Nc3ccc4sc(C5CCCC5)nc4c3)c2c1 | Phosphatidylinositol 4,5-bisphosphate 3-kinase catalytic subunit delta isoform, with p85 (PIK3CD, Homo sapiens, UniProt O00329) | enzyme activity | inhibitor |  | 1 µM | activity vs control | 91%
C=CC(=O)N1CCC([C@@H]2CCNc3c(C(N)=O)c(-c4ccc(Oc5ccccc5)cc4)nn32)CC1 | PIK3CD | enzyme activity | inhibitor |  | 1 µM | inhibition | 11%
C[C@H]1CC[C@H](n2c3cnccc3c3cnc(Nc4ccc5c(n4)CCN(C(=O)CO)C5)nc32)CC1 | PIK3CD | cell-free assay |  |  | 1 µM | remaining signal | 87%
CO[C@@H]1[C@H](N(C)C(=O)c2ccccc2)C[C@H]2O[C@]1(C)n1c3ccccc3c3c4c(c5c6ccccc6n2c5c31)C(=O)NC4 | PIK3CD | enzyme activity | inhibitor |  | 1 µM | inhibition | 0%
C1=C/COCc2cc(ccc2OCCN2CCCC2)Nc2nccc(n2)-c2cccc(c2)COC/1 | PIK3CD | binding |  |  | 0.1 µM | remaining binding | 30%
